Source: ChEMBL document CHEMBL4477155, “Simplified Bryostatin Analogues Protect Cells from Chikungunya Virus-Induced Cell Death” (J Nat Prod, 2016)
pEC50: −log10 of the molar value.

Columns and labels:
[1] = tested on: Chikungunya virus; test: Antiviral activity against Chikungunya virus Indian Ocean 899 infected in African green monkey BGM cells assessed as inhibition of virus-induced cytopathic effect after 5 days by MTS/PMS based […] analysis; assay type: functional, organism-based; conditions: Indian Ocean 899, BGM, 120 h
[2] = Cytotoxicity against African green monkey BGM cells assessed as reduction in cell viability after 5 days by MTS/PMS based microscopic analysis; conditions: chlorocebus aethiops
Method in brief: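 Uninfected BGM cells (2.5 × 10^4 cells/well, adhered overnight) exposed to compound dilution series in MEM with 2% FBS at 37 °C, 5% CO2; metabolic activity read by MTS/PMS, with microscopic check of monolayer morphology. CC50 = concentration reducing overall metabolic activity by 50%, by logarithmic interpolation.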

Row | SMILES | pEC50 [1] | CC50 at 120 h [2]
1 | CCC/C=C/C=C/C(=O)O[C@H]1/C(=C/C(=O)OC)C[C@H]2C[C@H]([C@@H](C)O)OC(=O)C[C@H](O)C[C@@H]3C[C@H](O)C(C)(C)[C@](O)(C[C@@H]4C/C(=C/C(=O)OC)C[C@H](/C=C/C(C)(C)[C@]1(O)O2)O4)O3 | < 4.02 | > 96 µM
2 | C=C1C[C@H]2C[C@@H]3O[C@@H](CCC3(C)C)C[C@@H](O)CC(=O)O[C@@H](CO)C[C@@H]3C/C(=C\C(=O)OC)[C@H](OC(=O)CCCCCCC)[C@@](O)(O3)C(C)(C)/C=C/[C@@H](C1)O2 | 6.46 | 
3 | CCC/C=C/C=C/C(=O)O[C@H]1/C(=C/C(=O)OC)C[C@H]2C[C@H]([C@@H](C)O)OC(=O)C[C@H](O)C[C@@H]3C[C@H](OC(C)=O)C(C)(C)[C@](O)(C[C@@H]4C/C(=C/C(=O)OC)C[C@H](/C=C/C(C)(C)[C@]1(O)O2)O4)O3 [BRYOSTATIN 1] | < 4.02 | 
